Assays:
Rattus norvegicus [1] = species on record: Rattus norvegicus; experiment: Biodistribution of radiolabeled compound in rat kidney after 30 min activity expressed as %ID/Organ; assay type: ADME, organism-based; details: in vivo, 0.5 h
How it was run: (§1)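 Mature female Sprague-Dawley rats (180–200 g) each received the 64Cu complex diluted with saline, about 15 μCi in 150 μL. Groups were sacrificed at 5 min, 30 min, 2 h and 24 h postinjection. Organs were excised, weighed and gamma-counted. %ID/organ was calculated against a weighed, counted standard.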

Rattus norvegicus [2] = species on record: Rattus norvegicus; experiment: Biodistribution of radiolabeled compound in rat brain after 24 hr activity expressed as %ID/Organ; assay type: ADME, organism-based; details: in vivo; how it was run: as §1
Rattus norvegicus [3] = species on record: Rattus norvegicus; experiment: Biodistribution of radiolabeled compound in rat lung after 30 min activity expressed as %ID/Organ; assay type: ADME, organism-based; details: in vivo, 0.5 h; how it was run: as §1
Rattus norvegicus [4] = species on record: Rattus norvegicus; experiment: Biodistribution of radiolabeled compound in rat muscle after 2 hr activity expressed as %ID/Organ; assay type: ADME, organism-based, Muscle tissue; details: in vivo; how it was run: as §1
Rattus norvegicus [5] = species on record: Rattus norvegicus; experiment: Biodistribution of radiolabeled compound in rat heart after 2 hr activity expressed as %ID/Organ; assay type: ADME, organism-based; details: in vivo; how it was run: as §1
Rattus norvegicus [6] = species on record: Rattus norvegicus; experiment: Biodistribution of radiolabeled compound in rat heart after 30 min activity expressed as %ID/Organ; assay type: ADME, organism-based; details: in vivo, 0.5 h; how it was run: as §1
Rattus norvegicus [7] = species on record: Rattus norvegicus; experiment: Biodistribution of radiolabeled compound in rat muscle after 5 min activity expressed as %ID/Organ; assay type: ADME, organism-based, Muscle tissue; details: in vivo; how it was run: as §1
Rattus norvegicus [8] = species on record: Rattus norvegicus; experiment: Biodistribution of radiolabeled compound in rat bone after 30 min activity expressed as %ID/Organ; assay type: ADME, organism-based, Bone element; details: in vivo, 0.5 h; how it was run: as §1
Rattus norvegicus [9] = species on record: Rattus norvegicus; experiment: Biodistribution of radiolabeled compound in rat blood after 30 min activity expressed as %ID/Organ; assay type: ADME, organism-based; details: in vivo, 0.5 h; how it was run: as §1
Rattus norvegicus [10] = species on record: Rattus norvegicus; experiment: Biodistribution of radiolabeled compound in rat bone after 5 min activity expressed as %ID/Organ; assay type: ADME, organism-based, Bone element; details: in vivo; how it was run: as §1
Rattus norvegicus [11] = species on record: Rattus norvegicus; experiment: Biodistribution of radiolabeled compound in rat muscle after 30 min activity expressed as %ID/Organ; assay type: ADME, organism-based, Muscle tissue; details: in vivo, 0.5 h; how it was run: as §1
Rattus norvegicus [12] = species on record: Rattus norvegicus; experiment: Biodistribution of radiolabeled compound in rat liver after 2 hr activity expressed as %ID/Organ; assay type: ADME, organism-based; details: in vivo; how it was run: as §1
Rattus norvegicus [13] = species on record: Rattus norvegicus; experiment: Biodistribution of radiolabeled compound in rat blood after 5 min activity expressed as %ID/Organ; assay type: ADME, organism-based; details: in vivo; how it was run: as §1
Rattus norvegicus [14] = species on record: Rattus norvegicus; experiment: Biodistribution of radiolabeled compound in rat muscle after 24 hr activity expressed as %ID/Organ; assay type: ADME, organism-based, Muscle tissue; details: in vivo; how it was run: as §1
Rattus norvegicus [15] = species on record: Rattus norvegicus; experiment: Biodistribution of radiolabeled compound in rat brain after 30 min activity expressed as %ID/Organ; assay type: ADME, organism-based; details: in vivo, 0.5 h; how it was run: as §1
Rattus norvegicus [16] = species on record: Rattus norvegicus; experiment: Biodistribution of radiolabeled compound in rat brain after 2 hr activity expressed as %ID/Organ; assay type: ADME, organism-based; details: in vivo; how it was run: as §1
Rattus norvegicus [17] = species on record: Rattus norvegicus; experiment: Biodistribution of radiolabeled compound in rat blood after 2 hr activity expressed as %ID/Organ; assay type: ADME, organism-based; details: in vivo; how it was run: as §1
Rattus norvegicus [18] = species on record: Rattus norvegicus; experiment: Biodistribution of radiolabeled compound in rat bone after 2 hr activity expressed as %ID/Organ; assay type: ADME, organism-based, Bone element; details: in vivo; how it was run: as §1
Rattus norvegicus [19] = species on record: Rattus norvegicus; experiment: Biodistribution of radiolabeled compound in rat liver after 24 hr activity expressed as %ID/Organ; assay type: ADME, organism-based; details: in vivo; how it was run: as §1
Rattus norvegicus [20] = species on record: Rattus norvegicus; experiment: Biodistribution of radiolabeled compound in rat liver after 5 min activity expressed as %ID/Organ; assay type: ADME, organism-based; details: in vivo; how it was run: as §1
Rattus norvegicus [21] = species on record: Rattus norvegicus; experiment: Biodistribution of radiolabeled compound in rat blood after 24 hr activity expressed as %ID/Organ; assay type: ADME, organism-based; details: in vivo; how it was run: as §1
Rattus norvegicus [22] = species on record: Rattus norvegicus; experiment: Biodistribution of radiolabeled compound in rat kidney after 2 hr activity expressed as %ID/Organ; assay type: ADME, organism-based; details: in vivo; how it was run: as §1
Rattus norvegicus [23] = species on record: Rattus norvegicus; experiment: Biodistribution of radiolabeled compound in rat lung after 2 hr activity expressed as %ID/Organ; assay type: ADME, organism-based; details: in vivo; how it was run: as §1
Rattus norvegicus [24] = species on record: Rattus norvegicus; experiment: Biodistribution of radiolabeled compound in rat brain after 5 min activity expressed as %ID/Organ; assay type: ADME, organism-based; details: in vivo; how it was run: as §1
Rattus norvegicus [25] = species on record: Rattus norvegicus; experiment: Biodistribution of radiolabeled compound in rat bone after 24 hr activity expressed as %ID/Organ; assay type: ADME, organism-based, Bone element; details: in vivo; how it was run: as §1
Rattus norvegicus [26] = species on record: Rattus norvegicus; experiment: Biodistribution of radiolabeled compound in rat heart after 24 hr activity expressed as %ID/Organ; assay type: ADME, organism-based; details: in vivo; how it was run: as §1
Rattus norvegicus [27] = species on record: Rattus norvegicus; experiment: Biodistribution of radiolabeled compound in rat fat after 5 min activity expressed as %ID/Organ; assay type: ADME, organism-based, Adipose tissue; details: in vivo; how it was run: as §1
Rattus norvegicus [28] = species on record: Rattus norvegicus; experiment: Biodistribution of radiolabeled compound in rat lung after 5 min activity expressed as %ID/Organ; assay type: ADME, organism-based; details: in vivo; how it was run: as §1
Rattus norvegicus [29] = species on record: Rattus norvegicus; experiment: Biodistribution of radiolabeled compound in rat fat after 2 hr activity expressed as %ID/Organ; assay type: ADME, organism-based, Adipose tissue; details: in vivo; how it was run: as §1
Rattus norvegicus [30] = species on record: Rattus norvegicus; experiment: Biodistribution of radiolabeled compound in rat fat after 24 hr activity expressed as %ID/Organ; assay type: ADME, organism-based, Adipose tissue; details: in vivo; how it was run: as §1
Rattus norvegicus [31] = species on record: Rattus norvegicus; experiment: Biodistribution of radiolabeled compound in rat fat after 30 min activity expressed as %ID/Organ; assay type: ADME, organism-based, Adipose tissue; details: in vivo, 0.5 h; how it was run: as §1
Rattus norvegicus [32] = species on record: Rattus norvegicus; experiment: Biodistribution of radiolabeled compound in rat lung after 24 hr activity expressed as %ID/Organ; assay type: ADME, organism-based; details: in vivo; how it was run: as §1
Rattus norvegicus [33] = species on record: Rattus norvegicus; experiment: Biodistribution of radiolabeled compound in rat heart after 5 min activity expressed as %ID/Organ; assay type: ADME, organism-based; details: in vivo; how it was run: as §1
Rattus norvegicus [34] = species on record: Rattus norvegicus; experiment: Biodistribution of radiolabeled compound in rat kidney after 5 min activity expressed as %ID/Organ; assay type: ADME, organism-based; details: in vivo; how it was run: as §1
Rattus norvegicus [35] = species on record: Rattus norvegicus; experiment: Biodistribution of radiolabeled compound in rat liver after 30 min activity expressed as %ID/Organ; assay type: ADME, organism-based; details: in vivo, 0.5 h; how it was run: as §1
Rattus norvegicus [36] = species on record: Rattus norvegicus; experiment: Biodistribution of radiolabeled compound in rat kidney after 24 hr activity expressed as %ID/Organ; assay type: ADME, organism-based; details: in vivo; how it was run: as §1
Rattus norvegicus [37] = species on record: Rattus norvegicus; experiment: Biodistribution of radiolabeled compound in rat liver after 24 hr postinjection activity expressed as %ID/Organ; assay type: ADME, organism-based; details: in vivo
Rattus norvegicus [38] = species on record: Rattus norvegicus; experiment: Biodistribution of radiolabeled compound in rat blood after 24 hr postinjection activity expressed as %ID/Organ; assay type: ADME, organism-based; details: in vivo
Rattus norvegicus [39] = species on record: Rattus norvegicus; experiment: Biodistribution of radiolabeled compound in rat kidney after 24 hr postinjection activity expressed as %ID/Organ; assay type: ADME, organism-based; details: in vivo

Cu-CB-DO2A
Biodistribution (Rattus norvegicus [1]): 1.14%
Biodistribution (Rattus norvegicus [2]): 0.002%
Biodistribution (Rattus norvegicus [3]): 0.21%
Biodistribution (Rattus norvegicus [4]): 1.39%
Biodistribution (Rattus norvegicus [5]): 0.0095%
Biodistribution (Rattus norvegicus [6]): 0.067%
Biodistribution (Rattus norvegicus [7]): 18.27%
Biodistribution (Rattus norvegicus [8]): 1.69%
Biodistribution (Rattus norvegicus [9]): 3.79%
Biodistribution (Rattus norvegicus [10]): 4.52%
Biodistribution (Rattus norvegicus [11]): 6.42%
Biodistribution (Rattus norvegicus [12]): 0.93%
Biodistribution (Rattus norvegicus [13]): 13.45%
Biodistribution (Rattus norvegicus [14]): 0.28%
Biodistribution (Rattus norvegicus [15]): 0.036%
Biodistribution (Rattus norvegicus [16]): 0.008%
Biodistribution (Rattus norvegicus [17]): 0.32%
Biodistribution (Rattus norvegicus [18]): 0.56%
Biodistribution (Rattus norvegicus [19]): 0.39%
Biodistribution (Rattus norvegicus [20]): 2.47%
Biodistribution (Rattus norvegicus [21]): 0.14%
Biodistribution (Rattus norvegicus [22]): 0.44%
Biodistribution (Rattus norvegicus [23]): 0.044%
Biodistribution (Rattus norvegicus [24]): 0.097%
Biodistribution (Rattus norvegicus [25]): 0.24%
Biodistribution (Rattus norvegicus [26]): 0.0065%
Biodistribution (Rattus norvegicus [27]): 3.99%
Biodistribution (Rattus norvegicus [28]): 0.72%
Biodistribution (Rattus norvegicus [29]): 0.22%
Biodistribution (Rattus norvegicus [30]): 0.12%
Biodistribution (Rattus norvegicus [31]): 2.14%
Biodistribution (Rattus norvegicus [32]): 0.019%
Biodistribution (Rattus norvegicus [33]): 0.22%
Biodistribution (Rattus norvegicus [34]): 2.64%
Biodistribution (Rattus norvegicus [35]): 1.47%
Biodistribution (Rattus norvegicus [36]): 0.064%

Cu-CB-TE2A
Biodistribution (Rattus norvegicus [37]): 0.14%
Biodistribution (Rattus norvegicus [38]): 0.032%
Biodistribution (Rattus norvegicus [39]): 0.064%

Cu-DOTA
Biodistribution (Rattus norvegicus [37]): 1.05%
Biodistribution (Rattus norvegicus [38]): 0.58%
Biodistribution (Rattus norvegicus [39]): 0.54%

Cu-TETA
Biodistribution (Rattus norvegicus [37]): 0.49%
Biodistribution (Rattus norvegicus [38]): 0.21%
Biodistribution (Rattus norvegicus [39]): 0.21%

Reference: ChEMBL document CHEMBL1149099, “Comparative in vivo stability of copper-64-labeled cross-bridged and conventional tetraazamacrocyclic complexes” (J Med Chem, 2004)
